This note sets out measurements from ChEMBL document CHEMBL4396897, “Potent 5-Cyano-6-phenyl-pyrimidin-Based Derivatives Targeting DCN1-UBE2M Interaction” (J Med Chem, 2019).

As a reminder, the IC50 is the concentration that inhibits the measured activity by half.

The subject of one assay is KYSE-70 cell line. Put plainly: Antiproliferative activity against human KYSE-70 after 72 hrs by MTT assay. In kind it is functional, cell-based. The settings on record: KYSE-70, 72 h. In short, it runs like this:
(§1)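 MTT viability assay: cells seeded at 2~5×10^3 per well, exposed to serial dilutions of compound for 72h, then MTT (5 mg/mL in PBS) added for 4h at 37°C. Formazan dissolved in DMSO and read at 490nm. IC50 reported as mean ± SD of three independent experiments.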

The subject of a further assay is PC-3. Put plainly: Antiproliferative activity against human PC3 after 72 hrs by MTT assay. The settings on record: PC-3, 72 h. In kind it is functional, cell-based. An outline of the steps:
as §1
A general note: Formazan colour is commonly taken as a measure of viable cells.

Assay [1] deals with T1, DCN1-like protein 1 (Homo sapiens, UniProt Q96GG9). Put plainly: Binding affinity to N-terminal His6-tagged recombinant human DCN1 expressed in Escherichia coli BL21-AI assessed as reduction in DCN1-FAM-labelled N-terminal acetylated UBE2M (1 to 12 residues) protein-protein interaction after 30 mins by fluorescence polarization competitive binding assay.
T1 sequence (Q96GG9 whole entry, the tested form may be a part): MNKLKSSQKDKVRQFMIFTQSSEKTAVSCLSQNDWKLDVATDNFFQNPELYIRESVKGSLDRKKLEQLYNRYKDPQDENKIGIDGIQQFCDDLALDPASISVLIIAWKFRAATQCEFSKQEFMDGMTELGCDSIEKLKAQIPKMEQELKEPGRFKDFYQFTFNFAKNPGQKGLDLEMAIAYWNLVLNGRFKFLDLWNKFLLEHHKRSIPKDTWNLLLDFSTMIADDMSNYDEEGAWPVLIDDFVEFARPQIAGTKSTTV
The next assay has as its system PC-9. Put plainly: Antiproliferative activity against human PC9 by MTT assay. In kind it is functional, cell-based. In short, it runs like this:
as §1

The target of assay [2] is T2, DCN1-like protein 1/NEDD8-conjugating enzyme Ubc12 (Homo sapiens) (UniProt Q96GG9+P61081). Put plainly: Inhibition of DCN1-UBE2M protein-protein interaction in human NCI-H1975 cells assessed as stabilization of DCN1 at 10 uM incubated for 5 hrs at 53 degC by cellular thermal shift assay. In kind it is cell-based. An outline of the steps: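 H1975 cells exposed to 10µM compound or 1‰ DMSO for 3-5h (5h in legend), collected, aliquoted and heated 10 min across 43–61°C. Cells lysed by three liquid-nitrogen freeze-thaw cycles and centrifuged at 12,000×g for 20 min. Soluble DCN1 in supernatant quantified by Western blot band intensity; at least three experiments.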
T2 sequence (P61081 whole entry, looked up): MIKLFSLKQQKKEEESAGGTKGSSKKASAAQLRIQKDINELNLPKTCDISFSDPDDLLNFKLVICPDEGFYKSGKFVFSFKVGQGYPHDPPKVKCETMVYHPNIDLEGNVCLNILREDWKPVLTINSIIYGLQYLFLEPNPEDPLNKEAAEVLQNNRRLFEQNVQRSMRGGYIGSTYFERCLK
T2 sequence (Q96GG9 whole entry, looked up): as the sequence (Q96GG9 whole entry, the tested form may be a part) above

For assay [3], the target named is T1, DCN1-like protein 1. Put plainly: Binding affinity to N-terminal GST tagged recombinant human DCN1 (58 to 259 residues) expressed in Escherichia coli BL21(DE3) assessed as reduction in DCN1-FAM-labelled N-terminal acetylated UBE2M (1 to 21 residues) protein-protein interaction after 30 mins by HTRF assay. For orientation: Time-resolved FRET reads energy transfer from a long-lived donor to a nearby acceptor.

A further assay deals with MCF7. Put plainly: Antiproliferative activity against human MCF7 after 72 hrs by MTT assay. In kind it is functional, cell-based. The settings on record: MCF7, 72 h. In short, it runs like this:
as §1

The subject of a further assay is SMMC-7721. Put plainly: Antiproliferative activity against human SMMC7721 after 72 hrs by MTT assay. It counts as functional, cell-based. The settings on record: SMMC-7721, 72 h. In short, it runs like this: as §1
For assay [4], the target named is T2, DCN1-like protein 1/NEDD8-conjugating enzyme Ubc12 (Homo sapiens). Put plainly: Inhibition of DCN1-UBE2M protein-protein interaction in human PC9 cells assessed as increase in NQO1 accumulation at 3 uM incubated for 24 hrs by Western blot analysis. In kind it is cell-based. An outline of the steps: (§2)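 H1975 and PC9 cells seeded at 1×10⁶ cells, incubated overnight, then treated 24h with compound (0, 0.3, 1, 10 and 20 μM in methods; 3 μM also listed in text). Lysates cleared at 12,000×g, 20 min, 4°C, protein by BCA, SDS–PAGE, nitrocellulose, primary antibodies overnight at 4°C, HRP secondary, ECL. Densitometry normalised to GAPDH; three experiments.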

For assay [5] the target is unchanged. Put plainly: Inhibition of DCN1-UBE2M protein-protein interaction in human NCI-H1975 cells assessed as increase in NRF2 accumulation at 3 uM incubated for 24 hrs by Western blot analysis. It counts as cell-based. An outline of the steps:
as §2
(In general: In western blotting, separated proteins are transferred to a membrane and probed.)

The target is the same in assay [6]. Put plainly: Inhibition of DCN1-UBE2M protein-protein interaction in human NCI-H1975 cells assessed as increase in HO-1 accumulation at 3 uM incubated for 24 hrs by Western blot analysis. It counts as cell-based. An outline of the steps: as §2
Assay [7] shares this target. Put plainly: Inhibition of DCN1-UBE2M protein-protein interaction in human PC9 cells assessed as increase in NRF2 accumulation at 3 uM incubated for 24 hrs by Western blot analysis. It counts as cell-based. An outline of the steps:
as §2

For assay [8] the target is unchanged. Put plainly: Inhibition of DCN1-UBE2M protein-protein interaction in human NCI-H1975 cells assessed as increase in NQO1 accumulation at 3 uM incubated for 24 hrs by Western blot analysis. In kind it is cell-based. In short, it runs like this: as §2
For assay [9] the target is unchanged. Put plainly: Inhibition of DCN1-UBE2M protein-protein interaction in human PC9 cells assessed as increase in HO-1 accumulation at 3 uM incubated for 24 hrs by Western blot analysis. It counts as cell-based. An outline of the steps: as §2
Assay [10] deals with T3, NEDD8-activating enzyme E1 catalytic subunit (Homo sapiens) (UniProt Q8TBC4).
T3 sequence (whole entry): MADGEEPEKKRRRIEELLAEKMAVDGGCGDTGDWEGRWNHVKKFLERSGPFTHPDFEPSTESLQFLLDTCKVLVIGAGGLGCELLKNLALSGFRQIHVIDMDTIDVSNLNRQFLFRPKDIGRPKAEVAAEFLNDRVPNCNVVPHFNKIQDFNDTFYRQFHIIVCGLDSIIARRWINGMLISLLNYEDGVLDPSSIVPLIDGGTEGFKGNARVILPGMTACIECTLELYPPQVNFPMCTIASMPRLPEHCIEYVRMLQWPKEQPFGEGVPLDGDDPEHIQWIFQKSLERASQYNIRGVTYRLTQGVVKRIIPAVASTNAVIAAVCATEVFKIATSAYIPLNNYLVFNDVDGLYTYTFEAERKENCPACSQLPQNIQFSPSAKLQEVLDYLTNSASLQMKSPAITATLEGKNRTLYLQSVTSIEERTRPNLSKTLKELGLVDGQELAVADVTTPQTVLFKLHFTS
Put plainly: Inhibition of NEDD8-activating enzyme E1C (unknown origin) assessed as effect on NEDD8/UBE2M complex formation at 10 to 20 uM pre-incubated for 10 mins followed by Mg-ATP addition after 60 mins by SDS-PAGE analysis. An outline of the steps:
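Cell-free NEDD8~UBE2M formation: NEDD8 E1 mixed with NEDD8, UBE2M and compound (10 and 20µM reference inhibitor, or 1, 10 and 100µM test compound) in reaction buffer, 10 min at room temperature. Started with Mg-ATP, incubated 60 min at 37°C, then 1mM DTT and non-reducing loading buffer added. Resolved on 12% SDS-PAGE.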

The structures appear in SMILES notation. Calls of active or inactive are those of the source. No cut-off for these calls is given here. Some results are limits rather than exact numbers.

On to `C#CCSc1nc(Sc2nc(C)cs2)c(C#N)c(-c2cc(OC)c(OC)c(OC)c2)n1`, for which the 50% inhibitory concentration (IC50) was above 20 µM in the assay with KYSE-70 cell line; above 20 µM in the assay on PC-3; above 10 µM on DCN1-like protein 1 [1]; above 20 µM in the assay with PC-9; above 10 µM on DCN1-like protein 1 [3]; above 20 µM with MCF7. For the same compound, in the assay on SMMC-7721, the IC50 is above 20 µM. For the same compound, the inhibition result in assay [2] was “inactive”.
`NS(=O)(=O)OC[C@@H]1C[C@@H](n2ccc3c(N[C@H]4CCc5ccccc54)ncnc32)C[C@@H]1O`: the inhibition result in [4], in assay [5], in assay [6], in assay [7], in [8] and in [9] was “Active” each time. The inhibition result in assay [10] is “Active”.
Consider `C#CCSc1nc(Sc2nccs2)c(C#N)c(-c2ccc(Br)cc2)n1`, for which the half-inhibitory concentration (IC50) in the assay on KYSE-70 cell line is 10.9 µM; in the assay with PC-3, 8.53 µM; at DCN1-like protein 1 [1], 0.552 µM; in the assay with PC-9 it was 12.1 µM; on DCN1-like protein 1 [3], 0.189 µM; in the assay on MCF7, 11.6 µM. Moreover, in the assay with SMMC-7721, half-maximal inhibition (IC50) required 3.99 µM.
`C#CCSc1nc(Sc2nc[nH]n2)c(C#N)c(-c2cc(OC)c(OC)c(OC)c2)n1`: the IC50 was above 20 µM in the assay on KYSE-70 cell line; above 20 µM with PC-3; 1.22 µM on DCN1-like protein 1 [1]; above 20 µM with PC-9; above 5 µM on DCN1-like protein 1 [3]; above 20 µM in the assay with MCF7. In the assay with SMMC-7721, this compound had a half-inhibitory concentration (IC50) above 20 µM.
For the compound `C#CCSc1nc(Sc2ccccn2)c(C#N)c(-c2cc(OC)c(OC)c(OC)c2)n1`, the IC50 in the assay on KYSE-70 cell line is above 10 µM; in the assay with PC-3, above 10 µM; on DCN1-like protein 1 [1] it was above 10 µM; with PC-9 it was above 20 µM; at DCN1-like protein 1 [3], above 2.5 µM; in the assay with MCF7, above 10 µM. In the assay on SMMC-7721, this compound yielded an IC50 above 20 µM.
